From ChEMBL document CHEMBL1131472, “A1 adenosine receptor antagonists as ligands for positron emission tomography (PET) and single-photon emission tomography (SPET)” (J Med Chem, 1998)
Several values for one entry are separate records, joined by “and”; a condition that tells them apart may be missing. Identical values can stand only once.

Target: T1, Adenosine receptor A1 (Bos taurus, UniProt P28190)
T1 sequence (P28190 whole entry): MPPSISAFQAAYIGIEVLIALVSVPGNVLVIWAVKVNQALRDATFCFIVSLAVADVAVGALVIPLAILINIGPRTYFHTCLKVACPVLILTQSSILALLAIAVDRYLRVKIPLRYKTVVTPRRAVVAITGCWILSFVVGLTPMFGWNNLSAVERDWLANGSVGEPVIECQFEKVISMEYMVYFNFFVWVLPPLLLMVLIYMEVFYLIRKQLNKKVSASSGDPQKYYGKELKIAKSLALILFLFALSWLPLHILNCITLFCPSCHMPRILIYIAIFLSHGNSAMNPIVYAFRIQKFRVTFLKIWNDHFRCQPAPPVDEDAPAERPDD
Test: Displacement of [3H]CPX from Adenosine A1 receptor of bovine brain cerebral cortex membranes
Format: tissue-based
Procedure, shortened: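 Competition binding at room temperature in 50 mM Tris·HCl, 0.02% CHAPS, pH 7.4. Mixture held 0.2 nM [3H]CPX, 25 µg bovine cerebral cortex membranes and 0.2 U/mL adenosine deaminase. Membranes were added to start binding, and incubation was stopped after 2 h by glass-fibre filtration. Bound radioactivity was counted by liquid scintillation. Nonspecific binding was defined with 10 µM (R)-PIA. Ki came from nonlinear curve fitting as the geometric mean (95% confidence limits) of 3-5 experiments in duplicate.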

Row | SMILES | Ki
1 | CCCn1c(=O)n(C)c(=O)c2[nH]c(C3CCCC3)nc21 | 526 pM
2 | CCCn1c(=O)c2[nH]c(C3CCCC3)nc2n(CCC)c1=O [1,3-DIPROPYL-8-CYCLOPENTYLXANTHINE [DPCPX]] | 155 pM and 170 pM
3 | CCCn1c(=O)[nH]c2nc(C3CCCC3)n(C)c2c1=O | 149000 pM
4 | CCCn1c(=O)c2nc(C3CCCC3)[nH]c2n(C)c1=O | 310 pM
5 | CCCn1c(=O)n(CC(C)F)c(=O)c2[nH]c(C3CCCC3)nc21 (stereo unspecified) | 1230 pM
6 | CCCn1c(=O)c2nc(C3CCCC3)[nH]c2n(CCOC)c1=O | 493 pM

The remaining compounds from weak to strong by Ki, led by results:

Row | Ki | SMILES
7 | 286 pM | CCCn1c(=O)n(COCC)c(=O)c2[nH]c(C3CCCC3)nc21
8 | 237 pM | CCCn1c(=O)c2nc(C3CCCC3)[nH]c2n(C/C=C/I)c1=O
9 | 216 pM | CCCn1c(=O)n(CCCF)c(=O)c2nc(C3CCCC3)[nH]c21
10 | 183 pM | CCCn1c(=O)c2nc(C3CCCC3)[nH]c2n(CCCF)c1=O
11 | 94 pM | CCCn1c(=O)c2[nH]c(C3CCCC3)nc2n(CC(C)F)c1=O (stereo unspecified)
